Results published in ChEMBL document CHEMBL4414566, “Cytotoxicity and Anti-inflammatory Properties of Apigenin-Derived Isolaxifolin” (J Nat Prod, 2019).

What was measured:
Format in all cases: functional
[1] = system: MDA-MB-231; experiment: Induction of apoptosis in human MDA-MB-231 cells assessed as late apoptotic cells at 17.3 uM incubated for 48 hrs by annexin V-FITC/PI based flow cytometric analysis (Rvb= 2.82%)
[2] = system: MDA-MB-231; experiment: Induction of cell cycle arrest in human MDA-MB-231 cells assessed as accumulation of cells at G0/G1 phase at 17.3 uM incubated for 48 hrs by PI/RNase staining based flow cytometric analysis (reference value: 50.4%)
Outline: (§1)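 Cell-cycle analysis: MDA-MB-231 cells were preincubated 24 h, then treated with 8.6, 12.4 or 17.3 μM for 48 h. Cells were pelleted, fixed in 75% ethanol at −20 °C overnight, and stained with PI/RNase for 15 min in the dark at ambient temperature. About 10 000 cells per well were analyzed by flow cytometry for DNA content.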

[3] = system: MDA-MB-231; experiment: Induction of cell cycle arrest in human MDA-MB-231 cells assessed as accumulation of cells at S phase at 12.4 uM incubated for 48 hrs by PI/RNase staining based flow cytometric analysis (reference value: 39.2%); outline: as §1
[4] = system: MCF7; experiment: Antiproliferative activity against human MCF7 cells assessed as cell viability at 24.2 uM incubated for 48 hrs by methylene blue assay relative to control; settings: MCF7, 48 h, read-out: Activity
Outline: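 MDA-MB-231, MCF-7, HepG2 and LNCaP cells were grown in DMEM; HCT-116 and LO-2 in RPMI-1640; all with 10% FBS at 37 °C, 5% CO2. Cells seeded at 1.5 × 10^5 cells/mL and incubated overnight (~12 h), then exposed to 6.2–30.9 μM or 23.1–185.0 μM (final DMSO <0.1%) for 48 h. Read by methylene blue staining; viability = Abs treated/Abs untreated × 100%, triplicate.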

## CC(C)=CCc1c2c(c(O)c3c(=O)cc(-c4ccc(O)cc4)oc13)C=CC(C)(C)O2 [LAXIFOLIN]
[1]
  Activity: 24.55%
[2]
  Activity: 63.3%
[3]
  Activity: 28.2%
[4]
  viability at 24.2 µM: 20%
